According to ChEMBL document CHEMBL4393654, “Discovery and Early Clinical Development of an Inhibitor of 5-Lipoxygenase Activating Protein (AZD5718) for Treatment of Coronary Artery Disease” (J Med Chem, 2019):

Columns and labels:
[1] = Intrinsic clearance in human hepatocytes assessed per million cells at 1 uM measured after 2 to 60 mins by LC-MS/MS analysis; format: ADME, cell-based, Hepatocyte; conditions: read-out: CLH
[2] = Passive apparent permeability across apical to basolateral side in human Caco2 cells at pH 6.5; format: ADME, cell-based; conditions: Caco-2, pH 6.5
How it was run: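 Passive permeability across Caco-2 monolayers, measured in the A to B direction at pH 6.5.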

Cytochrome P450 1A2 = molecular target: T1, Cytochrome P450 1A2 (Homo sapiens, UniProt P05177); assay: Inhibition of recombinant human CYP1A2 expressed in Escherichia coli using CEC as substrate by fluorescence assay; format: ADME
T1 sequence (P05177 whole entry): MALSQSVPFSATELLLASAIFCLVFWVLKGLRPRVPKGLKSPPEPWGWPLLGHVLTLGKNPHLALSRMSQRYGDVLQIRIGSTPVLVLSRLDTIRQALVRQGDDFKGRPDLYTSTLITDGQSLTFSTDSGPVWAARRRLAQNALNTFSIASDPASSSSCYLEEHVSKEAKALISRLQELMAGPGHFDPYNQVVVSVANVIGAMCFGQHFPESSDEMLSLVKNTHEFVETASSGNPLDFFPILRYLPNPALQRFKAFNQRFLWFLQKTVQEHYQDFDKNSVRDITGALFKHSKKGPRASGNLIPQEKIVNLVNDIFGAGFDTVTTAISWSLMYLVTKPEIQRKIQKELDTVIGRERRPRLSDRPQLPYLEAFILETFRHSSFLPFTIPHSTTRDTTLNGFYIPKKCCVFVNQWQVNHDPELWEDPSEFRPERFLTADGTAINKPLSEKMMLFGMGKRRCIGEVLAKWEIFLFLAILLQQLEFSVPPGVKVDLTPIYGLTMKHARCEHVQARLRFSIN

Cytochrome P450 2C9 = Cytochrome P450 2C9 (Homo sapiens, UniProt P11712); assay: Inhibition of recombinant human CYP2C9 expressed in Escherichia coli using 7MFC as substrate by fluorescence assay; format: ADME
Cytochrome P450 2D6 = Cytochrome P450 2D6 (Homo sapiens, UniProt P10635); assay: Inhibition of recombinant human CYP2D6 expressed in Escherichia coli using MAMC as substrate by fluorescence assay; format: ADME
Cytochrome P450 3A4 = Cytochrome P450 3A4 (Homo sapiens, UniProt P08684); assay: Inhibition of recombinant human CYP3A4 expressed in Escherichia coli using BFC as substrate by fluorescence assay; format: ADME
[3] = Clearance in Beagle dog at 2 umol/kg, iv; format: ADME, Canis lupus familiaris; conditions: in vivo
[4] = Half life in Beagle dog at 2 umol/kg, iv; format: ADME, Canis lupus familiaris; conditions: in vivo
[5] = Volume of distribution at steady state in Beagle dog at 2 umol/kg, iv; format: ADME, Canis lupus familiaris; conditions: in vivo, read-out: Vdss
[6] = Protein binding in human plasma assessed as unbound fraction by equilibrium dialysis method; format: ADME, cell-free
[7] = molecular target: Solute carrier organic anion transporter family member 1B1 (Homo sapiens, UniProt Q9Y6L6); assay: […] at recombinant human OATP1B1 expressed in HEK293 cells assessed as reduction in pivastatin uptake; format: ADME, cell-based
[8] = molecular target: T2, Potassium voltage-gated channel subfamily KQT member 1 (Homo sapiens, UniProt P51787); assay: Inhibition of human Kv7.1 by Ion-work electrophysiology assay
T2 sequence (P51787 whole entry): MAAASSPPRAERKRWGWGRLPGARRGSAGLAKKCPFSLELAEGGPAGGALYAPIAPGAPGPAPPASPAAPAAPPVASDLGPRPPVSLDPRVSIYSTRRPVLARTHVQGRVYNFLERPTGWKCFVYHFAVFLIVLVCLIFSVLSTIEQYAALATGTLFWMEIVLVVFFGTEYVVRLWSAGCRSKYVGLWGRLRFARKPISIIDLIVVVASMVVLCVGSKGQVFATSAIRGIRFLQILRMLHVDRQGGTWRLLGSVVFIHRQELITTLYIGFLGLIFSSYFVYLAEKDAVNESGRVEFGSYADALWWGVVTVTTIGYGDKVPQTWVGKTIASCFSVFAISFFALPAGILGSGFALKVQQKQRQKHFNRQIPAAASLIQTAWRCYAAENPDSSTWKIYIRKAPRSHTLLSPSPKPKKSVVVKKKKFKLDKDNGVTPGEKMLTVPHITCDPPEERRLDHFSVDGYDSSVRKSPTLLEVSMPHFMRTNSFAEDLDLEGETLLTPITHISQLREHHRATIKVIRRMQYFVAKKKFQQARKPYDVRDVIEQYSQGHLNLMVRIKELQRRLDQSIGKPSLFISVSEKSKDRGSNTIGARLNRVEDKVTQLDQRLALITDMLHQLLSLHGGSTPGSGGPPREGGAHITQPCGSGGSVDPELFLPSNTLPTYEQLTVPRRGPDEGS

[9] = molecular target: Potassium voltage-gated channel subfamily E member 1 (Homo sapiens, UniProt P15382); assay: Inhibition of human KCNE1 by Ion-work electrophysiology assay
[10] = molecular target: T3, A-type voltage-gated potassium channel KCND3 (Homo sapiens, UniProt Q9UK17); assay: Inhibition of human Kv4.3 by Ion-work electrophysiology assay
T3 sequence (Q9UK17 whole entry): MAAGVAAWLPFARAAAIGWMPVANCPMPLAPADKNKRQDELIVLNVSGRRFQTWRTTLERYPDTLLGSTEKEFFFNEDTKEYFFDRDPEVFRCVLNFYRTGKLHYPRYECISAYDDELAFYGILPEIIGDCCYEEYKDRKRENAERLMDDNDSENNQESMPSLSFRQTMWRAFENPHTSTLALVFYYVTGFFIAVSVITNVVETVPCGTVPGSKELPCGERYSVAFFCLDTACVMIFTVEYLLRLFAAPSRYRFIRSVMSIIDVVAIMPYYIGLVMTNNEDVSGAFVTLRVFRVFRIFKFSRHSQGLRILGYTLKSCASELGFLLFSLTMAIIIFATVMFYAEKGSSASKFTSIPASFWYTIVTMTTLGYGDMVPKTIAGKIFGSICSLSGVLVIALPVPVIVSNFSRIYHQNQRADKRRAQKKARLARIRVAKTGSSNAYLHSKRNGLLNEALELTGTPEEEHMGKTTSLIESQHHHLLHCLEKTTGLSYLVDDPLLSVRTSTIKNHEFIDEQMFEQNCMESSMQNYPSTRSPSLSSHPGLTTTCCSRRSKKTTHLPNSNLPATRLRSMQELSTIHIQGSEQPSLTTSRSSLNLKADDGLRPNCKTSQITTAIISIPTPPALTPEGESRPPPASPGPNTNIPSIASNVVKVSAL

[11] = molecular target: Voltage-dependent T-type calcium channel subunit alpha-1H (Homo sapiens, UniProt O95180); assay: Inhibition of human Cav3.2 by Ion-work electrophysiology assay
[12] = Cardiotoxicity in anesthetized Beagle dog assessed as effect on heart rate administered for 2 days as 45 mins iv infusion followed by compound washout and subsequent adrenaline dosing for 2 days as 10 mins iv infusion; format: toxicity, organism-based, Canis lupus familiaris; conditions: in vivo
[13] = Clearance in rat at 1 umol/kg, iv; format: ADME; conditions: in vivo
[14] = Half life in rat at 1 umol/kg, iv; format: ADME; conditions: in vivo
[15] = Volume of distribution at steady state in rat at 1 umol/kg, iv; format: ADME; conditions: in vivo, read-out: Vdss
[16] = Oral bioavailability in Beagle dog at 2 umol/kg; format: ADME, organism-based, Canis lupus familiaris; conditions: in vivo

Chain of Cytochrome P450 2C9 (P11712 whole entry): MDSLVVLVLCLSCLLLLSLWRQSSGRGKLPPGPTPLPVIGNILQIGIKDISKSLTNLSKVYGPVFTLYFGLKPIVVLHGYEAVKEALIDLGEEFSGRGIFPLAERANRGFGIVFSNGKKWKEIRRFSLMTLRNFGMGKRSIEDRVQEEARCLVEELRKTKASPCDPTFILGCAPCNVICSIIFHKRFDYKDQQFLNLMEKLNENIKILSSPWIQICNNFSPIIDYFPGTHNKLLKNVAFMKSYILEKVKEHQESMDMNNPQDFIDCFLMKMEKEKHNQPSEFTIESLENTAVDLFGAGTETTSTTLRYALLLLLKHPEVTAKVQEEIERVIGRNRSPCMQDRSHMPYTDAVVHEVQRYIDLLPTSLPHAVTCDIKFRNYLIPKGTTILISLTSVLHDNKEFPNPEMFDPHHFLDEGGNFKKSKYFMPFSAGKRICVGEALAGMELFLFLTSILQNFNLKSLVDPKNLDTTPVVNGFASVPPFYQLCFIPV
Chain of Cytochrome P450 2D6 (P10635 whole entry): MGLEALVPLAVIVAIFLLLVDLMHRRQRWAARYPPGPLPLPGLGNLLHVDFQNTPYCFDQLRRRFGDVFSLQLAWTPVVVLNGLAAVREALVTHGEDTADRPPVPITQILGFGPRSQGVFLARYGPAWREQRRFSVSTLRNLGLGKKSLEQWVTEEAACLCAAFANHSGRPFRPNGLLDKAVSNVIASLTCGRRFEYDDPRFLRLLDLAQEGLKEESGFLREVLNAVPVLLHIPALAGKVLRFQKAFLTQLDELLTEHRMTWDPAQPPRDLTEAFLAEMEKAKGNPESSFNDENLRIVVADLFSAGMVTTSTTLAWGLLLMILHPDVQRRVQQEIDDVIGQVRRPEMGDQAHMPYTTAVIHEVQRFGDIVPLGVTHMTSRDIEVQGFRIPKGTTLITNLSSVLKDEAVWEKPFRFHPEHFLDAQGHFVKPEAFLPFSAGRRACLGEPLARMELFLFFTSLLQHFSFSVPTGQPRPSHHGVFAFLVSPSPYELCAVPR
Chain of Cytochrome P450 3A4 (P08684 whole entry): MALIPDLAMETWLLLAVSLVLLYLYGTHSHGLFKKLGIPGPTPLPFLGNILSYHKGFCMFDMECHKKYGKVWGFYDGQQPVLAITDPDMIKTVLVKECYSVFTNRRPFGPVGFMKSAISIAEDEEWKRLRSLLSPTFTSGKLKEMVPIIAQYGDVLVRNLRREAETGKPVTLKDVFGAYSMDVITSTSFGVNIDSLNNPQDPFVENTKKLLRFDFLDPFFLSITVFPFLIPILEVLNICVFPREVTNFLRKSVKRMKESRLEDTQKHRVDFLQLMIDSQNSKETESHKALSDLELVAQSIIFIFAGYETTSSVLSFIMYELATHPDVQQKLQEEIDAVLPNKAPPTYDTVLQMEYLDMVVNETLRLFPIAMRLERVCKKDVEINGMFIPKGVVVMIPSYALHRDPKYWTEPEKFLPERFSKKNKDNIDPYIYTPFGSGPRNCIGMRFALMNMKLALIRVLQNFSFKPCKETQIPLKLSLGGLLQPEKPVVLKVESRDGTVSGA
Chain of Voltage-dependent T-type calcium channel subunit alpha-1H (O95180 whole entry, the tested form may be a part): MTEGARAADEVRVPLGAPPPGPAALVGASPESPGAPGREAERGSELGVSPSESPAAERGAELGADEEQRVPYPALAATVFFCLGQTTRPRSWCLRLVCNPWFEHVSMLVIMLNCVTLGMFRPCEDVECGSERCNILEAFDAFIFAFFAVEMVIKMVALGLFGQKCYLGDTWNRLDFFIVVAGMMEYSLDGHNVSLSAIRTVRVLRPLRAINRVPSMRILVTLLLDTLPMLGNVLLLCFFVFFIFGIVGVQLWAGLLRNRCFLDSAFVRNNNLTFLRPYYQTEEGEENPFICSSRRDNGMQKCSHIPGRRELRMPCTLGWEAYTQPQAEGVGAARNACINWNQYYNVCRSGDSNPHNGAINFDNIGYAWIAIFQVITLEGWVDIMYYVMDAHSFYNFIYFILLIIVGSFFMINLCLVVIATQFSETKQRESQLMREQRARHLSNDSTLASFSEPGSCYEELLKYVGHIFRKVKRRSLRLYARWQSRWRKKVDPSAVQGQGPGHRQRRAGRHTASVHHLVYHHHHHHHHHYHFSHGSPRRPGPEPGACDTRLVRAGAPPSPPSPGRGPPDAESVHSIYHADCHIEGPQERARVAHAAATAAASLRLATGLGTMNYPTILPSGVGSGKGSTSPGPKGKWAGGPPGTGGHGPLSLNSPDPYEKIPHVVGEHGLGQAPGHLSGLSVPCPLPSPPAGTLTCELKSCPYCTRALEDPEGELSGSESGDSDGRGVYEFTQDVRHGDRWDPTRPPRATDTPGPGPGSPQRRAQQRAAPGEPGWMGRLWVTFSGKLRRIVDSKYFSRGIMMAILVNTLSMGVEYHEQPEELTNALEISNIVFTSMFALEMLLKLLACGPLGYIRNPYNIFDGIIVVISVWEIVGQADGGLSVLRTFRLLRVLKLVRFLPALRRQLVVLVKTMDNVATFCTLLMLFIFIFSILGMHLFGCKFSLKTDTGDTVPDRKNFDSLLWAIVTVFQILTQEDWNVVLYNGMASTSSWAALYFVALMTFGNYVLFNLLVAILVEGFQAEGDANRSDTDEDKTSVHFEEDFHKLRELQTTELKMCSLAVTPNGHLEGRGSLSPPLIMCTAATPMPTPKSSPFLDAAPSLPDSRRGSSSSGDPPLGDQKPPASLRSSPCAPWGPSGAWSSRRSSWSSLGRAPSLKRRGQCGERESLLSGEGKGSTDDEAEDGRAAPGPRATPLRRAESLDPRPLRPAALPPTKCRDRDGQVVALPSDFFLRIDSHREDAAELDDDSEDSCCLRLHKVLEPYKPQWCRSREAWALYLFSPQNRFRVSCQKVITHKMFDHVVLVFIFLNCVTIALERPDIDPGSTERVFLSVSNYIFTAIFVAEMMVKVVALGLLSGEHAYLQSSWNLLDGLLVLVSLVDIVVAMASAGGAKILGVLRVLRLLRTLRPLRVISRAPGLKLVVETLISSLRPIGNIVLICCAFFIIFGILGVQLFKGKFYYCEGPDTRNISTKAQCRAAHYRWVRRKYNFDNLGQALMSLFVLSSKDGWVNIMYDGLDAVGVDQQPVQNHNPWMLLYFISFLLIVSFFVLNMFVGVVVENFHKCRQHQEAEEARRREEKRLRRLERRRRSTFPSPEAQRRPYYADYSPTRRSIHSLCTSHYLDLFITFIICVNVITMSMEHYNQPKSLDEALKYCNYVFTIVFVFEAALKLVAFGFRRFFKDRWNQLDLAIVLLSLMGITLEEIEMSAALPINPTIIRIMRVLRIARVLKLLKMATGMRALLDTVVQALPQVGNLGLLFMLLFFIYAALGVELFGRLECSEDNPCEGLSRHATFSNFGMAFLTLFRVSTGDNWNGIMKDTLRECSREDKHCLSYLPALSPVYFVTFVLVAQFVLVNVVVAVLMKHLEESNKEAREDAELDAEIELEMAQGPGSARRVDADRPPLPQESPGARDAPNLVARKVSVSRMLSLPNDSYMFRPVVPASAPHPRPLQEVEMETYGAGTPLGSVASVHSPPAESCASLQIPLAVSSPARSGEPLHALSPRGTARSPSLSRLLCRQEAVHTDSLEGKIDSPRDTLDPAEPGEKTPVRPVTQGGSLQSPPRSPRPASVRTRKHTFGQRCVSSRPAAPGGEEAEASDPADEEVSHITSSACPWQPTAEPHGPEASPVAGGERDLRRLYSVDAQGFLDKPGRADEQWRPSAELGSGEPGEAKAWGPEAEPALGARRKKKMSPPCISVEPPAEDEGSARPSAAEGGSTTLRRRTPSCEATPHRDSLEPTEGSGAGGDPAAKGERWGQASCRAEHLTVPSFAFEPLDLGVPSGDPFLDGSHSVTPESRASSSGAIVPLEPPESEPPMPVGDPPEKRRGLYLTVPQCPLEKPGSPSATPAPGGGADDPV
Chain of Solute carrier organic anion transporter family member 1B1 (Q9Y6L6 whole entry): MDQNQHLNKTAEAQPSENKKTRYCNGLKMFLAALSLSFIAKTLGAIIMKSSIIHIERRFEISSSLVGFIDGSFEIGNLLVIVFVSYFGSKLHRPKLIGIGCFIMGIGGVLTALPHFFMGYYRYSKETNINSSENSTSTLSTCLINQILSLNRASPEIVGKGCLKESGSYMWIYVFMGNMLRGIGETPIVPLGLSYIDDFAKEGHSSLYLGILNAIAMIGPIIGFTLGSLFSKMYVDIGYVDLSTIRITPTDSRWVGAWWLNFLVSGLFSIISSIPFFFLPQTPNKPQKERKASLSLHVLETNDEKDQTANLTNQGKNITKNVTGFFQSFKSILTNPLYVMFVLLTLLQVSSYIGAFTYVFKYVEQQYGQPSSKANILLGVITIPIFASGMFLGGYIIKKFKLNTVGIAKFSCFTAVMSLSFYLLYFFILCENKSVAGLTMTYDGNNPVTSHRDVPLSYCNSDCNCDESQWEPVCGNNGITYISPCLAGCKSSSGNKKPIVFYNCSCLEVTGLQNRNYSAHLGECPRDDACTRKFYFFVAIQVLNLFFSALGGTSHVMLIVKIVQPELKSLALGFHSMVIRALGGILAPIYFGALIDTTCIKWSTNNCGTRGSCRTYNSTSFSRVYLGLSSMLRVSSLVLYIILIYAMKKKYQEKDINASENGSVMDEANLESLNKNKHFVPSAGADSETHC

SMILES	hepatocyte CLint at 1 µM [1]	Papp A→B [2]	IC50 (Cytochrome P450 1A2)	IC50 (Cytochrome P450 2C9)	IC50 (Cytochrome P450 2D6)	IC50 (Cytochrome P450 3A4)	clearance [3]	half-life [4]	Vd [5]	fraction unbound [6]	IC50 [7]	IC50 [8]	IC50 [9]	IC50 [10]	IC50 [11]	Activity [12]	clearance [13]	half-life [14]	Vd [15]	bioavailability [16]
Cc1cc(-c2ccc(C(=O)[C@@H]3CCCC[C@H]3C(=O)Nc3cnn(C)c3S(N)(=O)=O)cc2)[nH]n1	4.9 µL/min/1e6 cells	90 nm/s	> 20 µM	> 20 µM	> 20 µM	> 20 µM	0.15 L/h/kg	6.8 h	1.3 L/kg	0.031	2.5 µM	> 33 µM	> 33 µM	> 33 µM	> 32 µM	Non-Toxic				
Cc1cc(-c2ccc(C(=O)[C@@H]3CCCC[C@H]3C(=O)Nc3cnn4c3C(=O)NCC4)cc2)[nH]n1	4.2 µL/min/1e6 cells	37 nm/s	> 20 µM	> 20 µM	> 20 µM	> 20 µM	0.456 L/h/kg	2.1 h	1.1 L/kg	0.053		> 33 µM	> 33 µM	> 33 µM	> 32 µM	Non-Toxic	2.16 L/h/kg	0.45 h	1.1 L/kg	65%
Cc1cc(-c2ccc(C(=O)[C@@H]3CCCC[C@H]3C(=O)Nc3cnn(C)c3C(=O)NOC(C)(C)C)cc2)[nH]n1	6 µL/min/1e6 cells	147 nm/s	> 20 µM	> 20 µM	> 20 µM	> 20 µM				0.006	1.4 µM	> 33 µM	> 33 µM	> 33 µM		Toxic	0.072 L/h/kg	4.7 h	0.18 L/kg	65%
